Results collected from several papers.
Compare with care: the assays were run in different laboratories.
Target: Serine/threonine-protein kinase VRK2 (VRK2, Homo sapiens, UniProt Q86Y07)

SMILES	test	conditions	remaining binding
CNC(=O)Nc1ccc2c(c1)[C@@]1(CC2)OC(=O)N(CC(=O)N(Cc2ccc(F)cc2)[C@@H](C)C(F)(F)F)C1=O	cell-free assay, competition with immobilised ligand	1 µM	97%
COc1cnc(Nc2cccc(S(N)(=O)=O)c2)nc1N1CCN(c2ccccc2)CC1	binding, competition with immobilised ligand	1 µM	69%
NS(=O)(=O)c1cc(NC(=O)Cc2ccccc2)ccc1Oc1cccc(Cl)c1	cell-free assay, competition with immobilised ligand	1 µM	100%
Cc1cnc(Nc2ccc(C(=O)N3CCC(N4CCCC4)CC3)cc2)nc1-c1cc2ccccc2s1	binding, competition with immobilised ligand	1 µM	81%
CC1CCCN1c1nccc(-c2cnn3ncccc23)n1 (stereo not shown)	binding	1 µM	100%
FC(F)(F)Oc1cccc(-c2cnc3ccc(-c4ccncc4)nn23)c1	binding, competition with immobilised ligand	5 µM	75%
N[C@@H]1CCN(c2nccc(-c3cnn4ncccc34)n2)C1	binding	1 µM	100%
CC1=C(C#N)C(c2ccc3c(c2)c(NC(=O)c2ccccc2C)nn3C)C(C#N)=C(C)N1	cell-free assay, competition with immobilised ligand	1 µM	72%
COc1cnc(Nc2cccc(S(N)(=O)=O)c2)nc1N1CCN(c2ccccc2)C(=O)C1	binding, competition with immobilised ligand	1 µM	89%
C[C@@H](c1ccc(-n2cnc3c(N)ncnc32)cc1)N1CCc2nn(C)c(Cc3ccccc3)c2C1=O	binding, competition with immobilised ligand	0.1 µM	47%
O=C(c1ccc(Nc2ncc(Cl)c(-c3ccc(Cl)s3)n2)cc1)N1CCC(N2CCCC2)CC1	binding, competition with immobilised ligand	1 µM	56%
O=C(NCC1CCOCC1)c1n[nH]cc1NC(=O)c1c(F)cccc1F	binding, competition with immobilised ligand	1 µM	100%
Cc1c(NC(=O)c2cc(C(N)=O)nc3cc(F)ccc23)c(C(F)(F)F)nn1Cc1ccc(C(C)(C)C)cc1	cell-free assay, competition with immobilised ligand	1 µM	95%
COc1ccnn2ncc(-c3ccnc(N(C)C)n3)c12	binding	1 µM	100%
O=C(N1CCS(=O)(=O)CC1)N1C[C@H](c2ccc(OC(F)(F)F)cc2)C[C@H](c2nc(C3CC3)no2)C1	cell-free assay, competition with immobilised ligand	1 µM	90%
CCN1CCN(Cc2ccc(C(=O)Nc3ccc(C)c(Oc4ccc5c(c4)CC(=O)N5)c3)cc2C(F)(F)F)CC1	binding, competition with immobilised ligand	1 µM	100%
CN(CCCC(F)(F)F)c1nccc(-c2cnn3ncccc23)n1	binding	1 µM	100%
CC(C)CC(=O)N1CCc2nc(-c3ccc(Br)cc3)nc(N(C)Cc3ccccc3)c2C1	cell-free assay, competition with immobilised ligand	0.1 µM	77%
C[C@H]1CCN(c2nccc(-c3cnn4ncccc34)n2)C1	binding	1 µM	81%
O=C(NCCCN1CCOCC1)c1ccc(Nc2nccc(-c3cc4ccccc4s3)n2)cc1	binding, competition with immobilised ligand	1 µM	100%
CN(c1nccc(-c2cnn3ncccc23)n1)C1CC1	binding	1 µM	100%
COc1ncc2cc3ccccc3nc2c1C#N	cell-free assay, competition with immobilised ligand	5 µM	98%
